{
  "source": "ChEMBL document CHEMBL1221348",
  "about": "“1,2,3-triazole analogs of combretastatin A-4 as potential microtubule-binding agents” (Bioorg Med Chem, 2010)",
  "note": "pIC50: −log10 of the molar value.",
  "data": [
    {"test_system": "K562", "assay": "Cytotoxicity against human K562 cells after 5 days by MTT assay", "format": "functional, cell-based", "settings": "K562, 120 h", "method_in_brief": "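K562 human chronic myelogenous leukemia cells were grown in antibiotic-free RPMI with 10% v/v FCS and plated at 40,000 cells/mL. Drug was dissolved in DMSO and serially diluted in medium, with a drug-free control. Plates were incubated 5 days at 37 °C in 5% CO2. MTT was added for 3 h and the formazan dissolved in DMSO. OD was read at 540 and 690 nm to derive the growth-inhibitory dose.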", "values": [
      {"compound": "COc1ccc(-n2cc(-c3cc(OC)c(OC)c(OC)c3)nn2)cc1N", "pIC50": "< 5.00"},
      {"compound": "COc1ccc(-n2cc(-c3cc(OC)c(OC)c(OC)c3)nn2)cc1[N+](=O)[O-]", "pIC50": "< 5.00"},
      {"compound": "COc1ccc(Cn2cc(-c3cc(OC)c(OC)c(OC)c3)nn2)cc1O", "pIC50": "< 5.00"},
      {"compound": "COc1ccc(-c2cnnn2Cc2cc(OC)c(OC)c(OC)c2)cc1O", "pIC50": 6.28},
      {"compound": "COc1ccc(-c2cn(Cc3cc(OC)c(OC)c(OC)c3)nn2)cc1[N+](=O)[O-]", "pIC50": "< 5.00"},
      {"compound": "COc1ccc(Cn2cc(-c3cc(OC)c(OC)c(OC)c3)nn2)cc1Br", "pIC50": "< 5.00"},
      {"compound": "COc1ccc(-c2cnnn2Cc2cc(OC)c(OC)c(OC)c2)cc1[N+](=O)[O-]", "pIC50": "< 5.00"},
      {"compound": "COc1ccc(Cn2nncc2-c2cc(OC)c(OC)c(OC)c2)cc1Br", "pIC50": "< 5.00"},
      {"compound": "COc1ccc(-c2cn(-c3cc(OC)c(OC)c(OC)c3)nn2)cc1O", "pIC50": "< 5.00"},
      {"compound": "COc1ccc(-c2cn(Cc3cc(OC)c(OC)c(OC)c3)nn2)cc1N", "pIC50": "< 5.00"},
      {"compound": "COc1ccc(-n2cc(-c3cc(OC)c(OC)c(OC)c3)nn2)cc1Br", "pIC50": "< 5.00"},
      {"compound": "COc1ccc(Cn2nncc2-c2cc(OC)c(OC)c(OC)c2)cc1N", "pIC50": 6.14},
      {"compound": "COc1ccc(Cn2nncc2-c2cc(OC)c(OC)c(OC)c2)cc1O", "pIC50": 5.74},
      {"compound": "COc1ccc(Cn2nncc2-c2cc(OC)c(OC)c(OC)c2)cc1", "pIC50": 5.06},
      {"compound": "COc1ccc(-c2cn(Cc3cc(OC)c(OC)c(OC)c3)nn2)cc1", "pIC50": "< 5.00"},
      {"compound": "COc1ccc(Cn2nncc2-c2cc(OC)c(OC)c(OC)c2)cc1[N+](=O)[O-]", "pIC50": "< 5.00"},
      {"compound": "COc1ccc(-n2cc(-c3cc(OC)c(OC)c(OC)c3)nn2)cc1O", "pIC50": 5.49},
      {"compound": "COc1ccc(-c2cnnn2Cc2cc(OC)c(OC)c(OC)c2)cc1Br", "pIC50": "< 5.00"},
      {"compound": "COc1ccc(-n2cc(-c3cc(OC)c(OC)c(OC)c3)nn2)cc1", "pIC50": "< 5.00"},
      {"compound": "COc1ccc(Cn2cc(-c3cc(OC)c(OC)c(OC)c3)nn2)cc1[N+](=O)[O-]", "pIC50": "< 5.00"},
      {"compound": "COc1ccc(-c2cn(-c3cc(OC)c(OC)c(OC)c3)nn2)cc1Br", "pIC50": "< 5.00"},
      {"compound": "COc1ccc(Cn2cc(-c3cc(OC)c(OC)c(OC)c3)nn2)cc1N", "pIC50": "< 5.00"},
      {"compound": "COc1ccc(-c2cn(Cc3cc(OC)c(OC)c(OC)c3)nn2)cc1Br", "pIC50": "< 5.00"},
      {"compound": "COc1ccc(-c2cn(-c3cc(OC)c(OC)c(OC)c3)nn2)cc1", "pIC50": "< 5.00"},
      {"compound": "COc1ccc(Cn2cc(-c3cc(OC)c(OC)c(OC)c3)nn2)cc1", "pIC50": "< 5.00"},
      {"compound": "COc1ccc(-c2cn(Cc3cc(OC)c(OC)c(OC)c3)nn2)cc1O", "pIC50": "< 5.00"},
      {"compound": "COc1ccc(-c2cnnn2Cc2cc(OC)c(OC)c(OC)c2)cc1", "pIC50": 5.25},
      {"compound": "COc1ccc(-c2cn(-c3cc(OC)c(OC)c(OC)c3)nn2)cc1[N+](=O)[O-]", "pIC50": "< 5.00"},
      {"compound": "COc1ccc(-c2cnnn2Cc2cc(OC)c(OC)c(OC)c2)cc1N", "pIC50": 6.42}
    ]},
    {"biological_target": "Tubulin (Sus scrofa, UniProt P02554+P02550)", "assay": "Inhibition of pig tubulin polymerization", "format": "protein assay", "settings": "not given", "method_in_brief": "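Porcine brain tubulin (11 mg/mL stock) was used in Mes buffer (0.1 M Mes, 1 mM EGTA, 0.5 mM MgCl2, pH 6.6) with GTP (5 mM stock) and drug in DMSO. The plate was prechilled 30 min at 4 °C. Absorbance at 350 nm was recorded at ambient temperature for 60 min against buffer+drug blanks. IC50 was taken graphically as percent of untreated control assembly.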", "units": {"IC50": "µM"}, "values": [
      {"compound": "COc1ccc(Cn2nncc2-c2cc(OC)c(OC)c(OC)c2)cc1N", "IC50": "> 20"},
      {"compound": "COc1ccc(-n2cc(-c3cc(OC)c(OC)c(OC)c3)nn2)cc1O", "IC50": "> 20"},
      {"compound": "COc1ccc(-c2cn(-c3cc(OC)c(OC)c(OC)c3)nn2)cc1N", "IC50": "> 20"},
      {"compound": "COc1ccc(-c2cnnn2Cc2cc(OC)c(OC)c(OC)c2)cc1N", "IC50": "> 20"}
    ]}
  ]
}
